# Assay outcomes from PubChem BioAssay.
# Sampled rows, rich in hits. Any-hit rate of the full collection: about 3.5%.
# STAT1 act – STAT1 signaling activation | 200,000 compounds, 2.6% hits | activation (% of control), % at 5.5 µM | NIH 3T3 STAT1-luciferase reporter, IFN-gamma, luminescence; 100% = IFN-gamma alone, no compound;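 active = activation above the screen-wide mean activation plus 3 SD, cut at about 130% in these data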;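 also: raw ratio to IFN-gamma control signal so 100% means no change and 0% no light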
# NF-kB neuron act – NF-kB expression increase, human neuronal cells; NF-kB reporter expression; stronger effect = higher value; fold change at 12.5 µM; 190,000 compounds, 1.6% hits; AID 1239; in the data active = fold change above about 3.3
# APP 5'UTR act – activates APP 5'UTR luciferase reporter; SH-SY5Y APP 5'UTR luciferase reporter, luminescence; zero percent = DMSO vehicle wells; activation, % at 2 µM; 190,000 compounds, 1% hits; AID 1276;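 active = activation above a set limit, based on mean plus 3 SD of controls, cut at about 140% in these data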
# FLuc inhib CS – inhibits firefly luciferase, flagging false hits in luciferase inhibition screens; P08659; ATPLite firefly luciferase biochemical luminescence, 10 min; inhibition, % at 10 µM; 200,000 compounds, 1.5% hits; AID 1006;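 active = inhibition above about 50% when tested at 10 µM, limit read from the data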
# Target sequence (P08659 whole entry, looked up): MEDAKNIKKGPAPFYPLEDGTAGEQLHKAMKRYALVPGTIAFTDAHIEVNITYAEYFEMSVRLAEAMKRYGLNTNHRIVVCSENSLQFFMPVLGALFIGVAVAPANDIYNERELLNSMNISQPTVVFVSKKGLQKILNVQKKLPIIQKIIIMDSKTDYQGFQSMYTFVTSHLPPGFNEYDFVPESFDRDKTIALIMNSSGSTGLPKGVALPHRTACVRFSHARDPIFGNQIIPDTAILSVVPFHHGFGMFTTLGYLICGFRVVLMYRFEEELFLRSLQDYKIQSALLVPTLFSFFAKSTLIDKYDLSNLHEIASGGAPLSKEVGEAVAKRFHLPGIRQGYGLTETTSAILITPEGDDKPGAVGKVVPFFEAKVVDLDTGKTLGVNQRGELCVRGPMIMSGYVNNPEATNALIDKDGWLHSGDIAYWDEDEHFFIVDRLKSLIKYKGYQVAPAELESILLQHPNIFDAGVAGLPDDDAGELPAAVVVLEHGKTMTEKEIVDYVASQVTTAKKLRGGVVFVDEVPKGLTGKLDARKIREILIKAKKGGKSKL
# FLuc stim CS – affects firefly luciferase, flagging false hits in luciferase stimulation screens | activation factor at 10 µM | ATPlite luciferase biochemical, luminescence, 10 min; 0 = ATP-free wells, 1 = DMSO control | P08659 | 200,000 tested, under 10 active | AID 1027;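 active = luciferase activation factor, scaled between plate controls, of at least 2 with compound at 10 µM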
#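 Material: luciferase plus luciferin reagent, cell-free. Medium: PBS buffer for ATP. Also added: ATP substrate, dispensed from a 10.24 µM working solution in PBS. Doses: test compounds dosed from 2 mM stocks in 100% DMSO. Incubation: 10 min post-reagent at room temperature. Technique: light output (luminescence). Read-out basis: luminescence gain marking luciferase activators.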
# Pf gamet viab – inhibitors of late stage P. falciparum gametocyte viability. 150,000 compounds, 0.065% hits. P. falciparum stage V gametocytes, ATP luminescence, 24 h. inhibition, % at 10.9 µM. AID 743093;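 active = inhibition above the mean plus 3 SD of compounds within the control limits, set per campaign, cut at about 38% in these data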;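 also: 0% = DMSO wells and 100% = medium only without gametocytes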
# STAT1 activ conf – confirmation of STAT1 signaling activators; activation (% of control), % at 5.7 µM; 1,200 compounds, 97% hits; shares compounds with STAT1 act; AID 1262; NIH 3T3 STAT1-luciferase reporter, IFN-gamma potentiation, luminescence; 100% = IFN-gamma EC80 alone, no compound;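 active = activation above a set limit carried over from the earlier primary STAT1 screen, cut at about 140% in these data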;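 also: simple ratio to median IFN-gamma plus DMSO wells so 0% means no light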
# NFkB act STAT1ct – counter-screen for STAT1 activators: NF-kappaB activation. activation (% of control), % at 5.7 µM. AID 1306. 1,200 compounds, 43% hits. HEK293T NF-kB luciferase reporter, TNF-alpha stimulated, luminescence; 100% = TNF-alpha with vehicle only. shares compounds with STAT1 act;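 active = activation above the mean of solvent-only control wells plus 3 SD, set per campaign, cut at about 130% in these data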;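 also: TNF-alpha given at a submaximal dose yielding about 80% of full reporter signal; values are well signal over median control so 100% means no change and 0% no light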
# STAT3 act 2 – counter-screen for STAT1 activators: human STAT3 activation; shares compounds with STAT1 act; U3A cells STAT3-luciferase reporter, IL-6, luminescence; cells lack STAT1; 100 = IL-6 alone, no compound effect; activation (% of control), % at 5.7 µM; 1,200 compounds, 46% hits; AID 1316;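 active = activation above the solvent-only control well mean plus 3 SD, set per plate batch, cut at about 110% in these data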;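 also: 0% = no luminescence and 100% = median IL-6 plus DMSO wells; higher means more STAT3 reporter activation so hits are non-selective activators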
# An asterisk follows results filed as active; · = no result given.
SMILES,STAT1 act,NF-kB neuron act,APP 5'UTR act,FLuc inhib CS,FLuc stim CS,Pf gamet viab,STAT1 activ conf,NFkB act STAT1ct,STAT3 act 2
FC(F)(F)c1cnc2c(-c3ccccc3)n[nH]c2c1,161*,1.8,47,-2,1,1,137*,110,102
CCOc1ccc(S(=O)(=O)NC(C)(C)C)cc1-c1nc2c(C(C)(C)C)nn(C)c2c(=O)[nH]1,105,0.35,3,-2,1,8,·,·,·
Cc1cc2n(n1)SC(Nc1ccccc1)N2 (configuration not stated),105,1.2,7,7,0.9,·,·,·,·
NC(=O)c1ccsc1NC(=O)CSc1ccccc1F,111,1.8,51,4,1,-5,·,·,·
Cc1c(-c2nc(N)nc(Nc3ccccc3)n2)oc2ccccc12,164*,3,154*,-4,1,·,211*,148*,107
Cc1ccc(-c2cc(C(=O)NCc3ccccn3)c3ccccc3n2)cc1,111,0.63,-10,38,0.6,·,·,·,·
C=CS(=O)(=O)c1ccc(Oc2ccc(S(=O)(=O)C=C)cc2)cc1,323*,0.99,-90,-2,1,-6,189*,79,114*
C=CCNC(=O)COc1ccccc1C#N,118,1.4,5,-9,1.1,·,·,·,·
CN1CCN(C(=S)C(=O)Nc2ccccc2)CC1,99,1.3,-1,-1,1,-18,·,·,·
CCn1c(C)nc2cc(C(=O)OC(C(F)(F)C(F)F)C(F)(F)C(F)F)ccc21,182*,0.9,-2,2,1,·,182*,120,115*
O=C(Nc1ccc2c(c1)CCC2)Nc1ccc2c(c1)OCO2,160*,2.2,81,14,0.9,-9,167*,121,111*
CCc1ccc(NC(=O)c2cnn(-c3ccccc3)c2C)cc1,185*,5.9*,155*,29,0.7,·,252*,114,87
c1ccc(N2CCN(c3nc4cc5c(cc4s3)OCCO5)CC2)cc1,158*,2.1,49,16,0.8,-7,190*,125,85
c1nnc(-c2ccc3c(c2)OCO3)o1,104,1.2,16,-4,1,·,·,·,·
CC(=O)COc1ccc2c(C)c(-c3ccccc3)c(=O)oc2c1,156*,2.6,40,32,0.7,-6,156*,115,98
CCOC(=O)C1(Cc2cccc(Cl)c2)CCCN(C(=O)C2CC2)C1 (configuration not stated),109,1.2,17,-9,1.1,-15,·,·,·
COc1ccc(C(=O)Nc2nc3ccccc3s2)cc1OC,174*,3.6*,139*,21,0.8,-21,227*,155*,114*
O=C(O)c1ccccc1NC(=O)N1CCOCC1,101,1.4,2,-8,1.1,15,·,·,·
C=C(C)CSc1nncn1/N=C/c1ccc(OC)cc1,153*,2.5,33,4,1,·,165*,130,128*
Cc1ccc2c(C)c(C(=O)Nc3cccnc3)oc2c1,103,1.5,6,13,0.9,·,·,·,·
Cc1cccc(/C=N\NC(=O)c2ccc(Cl)cc2)c1O,155*,4.3*,2,23,0.8,·,161*,124,95
COc1ccc(Cn2c(C3CC3)nc3ccc(NC(=O)c4ccco4)cc3c2=O)cc1,152*,1.3,102,-7,1.1,13,183*,133,140*
Nc1ccc(Cl)c(-c2nc3ncccc3o2)c1,103,1.7,7,8,0.9,·,·,·,·
O=C(OC1CCN(c2ncc(C(F)(F)F)cc2Cl)CC1)c1ccc(Cl)cc1,102,1.2,·,-6,1.1,8,·,·,·
Cc1nc(NC(=O)c2ccc3c(c2)OCO3)ccc1Br,156*,4*,106,28,0.7,-2,169*,127,97
SMILES,STAT1 act,NF-kB neuron act,APP 5'UTR act,FLuc inhib CS,FLuc stim CS,Pf gamet viab,STAT1 activ conf,NFkB act STAT1ct,STAT3 act 2
COc1cc(OC)c(NC(=O)C(=O)CC(=O)c2ccc(C)cc2C)cc1Cl,95,1.1,-1,-9,1.1,0,·,·,·
COc1ccc(C(=O)NCCSc2ccccc2)cc1,157*,5.7*,128,48,0.5,·,193*,96,112*
Cc1ccc(NC(=O)/C(Cl)=C\c2ccccc2)cc1,·,·,·,·,·,-11,·,·,·
COc1ccc(NC(=O)/C(Cl)=C(/Cl)S(=O)Cc2ccccc2)cn1 (configuration not stated),204*,0.18,·,-2,1,-35,336*,48,105
CCc1ccc(-c2cc(N)n(-c3ccccc3)n2)cc1,172*,11*,242*,82*,0.2,16,195*,146*,103
O=C(C[C@@H]1C/C=C\C[C@H](Cc2ccc(F)cc2)C(=O)OC[C@@H]2CCCN2C1=O)N[C@H](CO)Cc1ccccc1,·,·,·,·,·,20,·,·,·
Cc1ccc(/C=C/C(=O)N2CCCC(C)C2)cc1 (configuration not stated),168*,4.5*,125,75*,0.3,3,193*,124,101
Cc1sc(NC(=O)c2ccccc2F)c(CN2CCCCC2)c1C,121,1.8,24,-1,1,3,·,·,·
O=C(Nc1ccc(-c2cn3ccccc3n2)cc1)c1ccc(Cl)cc1,105,1.5,14,0,1,10,·,·,·
COc1ccc(NC(=O)C(=S)NC2CCCCC2)cc1,158*,0.91,121,24,0.8,-30,194*,138*,115*
CC(=O)COc1ccc2c3c(c(=O)oc2c1)CCCC3,108,1.7,-3,-2,1,-125,·,·,·
Cc1cc(C)cc(NC(=O)C(=O)NCC2CCCO2)c1 (configuration not stated),106,1.4,17,6,0.9,14,·,·,·
N/C(=N\OC(=O)c1ccc2c(c1)OCO2)c1ccc(Cl)cc1,153*,5.9*,101,84*,0.2,·,187*,130,102
O=C(Nc1ccccc1N1CCOCC1)c1ccc2nc[nH]c2c1,98,0.97,11,0,1,·,·,·,·
CCCCNc1nc(Cl)nc(Nc2ccc(C)cc2)n1,·,·,·,·,·,-7,·,·,·
COc1ccc2nc3oc(C(=O)N4CCCCC4)cc3cc2c1,179*,6.4*,120,27,0.7,7,206*,136*,107
CCOc1ccc2nc(N3CCOCC3)nc(C)c2c1,155*,3.8*,130,24,0.8,-34,181*,130,110
